# Measured values published in PubChem BioAssay AID504383 (The Scripps Research Institute Molecular Screening Center, 2011).
# The whole screen tested about 2,500 compounds, of which about 1,200 (48%) were called active. So high a share suggests a set chosen from earlier hits. The list shows a part of the results. A number with no mark means an inactive call.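 Rule for the calls: active = mean activation above the low control average plus 3 SD, as set in the primary screen (cut at about 12% in these data); inactive = the rest.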
# Target: Troponin I, cardiac muscle (Homo sapiens) + Troponin T, cardiac muscle (Homo sapiens) + Troponin C, slow skeletal and cardiac muscles (Homo sapiens) (UniProt P19429+P45379+P63316)
# Assay: calcium sensitizers of cardiac thin filaments – biochemical, IANBD-TnC fluorescence, triplicate, confirmation (AID 504383);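 note: 0% = DMSO at 0.472 mM calcium and 100% = DMSO at 2.9 mM calcium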
# Details: IANBD-labeled cardiac RTF, Ca2+ sensitivity fluorescence; at 7.2 µM; active compounds read high; scaled from EC20 to saturating calcium; tested at EC20 calcium, 0.472 mM
# How it was run: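 System: Labelled thin filament complex | Technique: Filament fluorescence intensity | Benchmarks: Low control EC20 calcium, high control EC100 calcium | Timing: 15 min at 25 °C | Compound dosing: One dose, 7.2 µM nominal | Probe or stimulus: Ca2+ 0.472 mM, EC20 level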
row,SMILES,activation
1,Cc1ccnc(NC(=O)c2ccc(Br)s2)c1,5.46%
2,COc1ccc(CNC(=O)C(C#N)c2nc3ccccc3nc2N2CCCC2)cc1 (stereo unspecified),2.74%
3,O=C(c1ccccc1)N1CCN(CC#CC2(O)CCCCC2)CC1,8.87%
4,O=C(Cc1ccccc1Cl)Nc1cccnc1,22.6% (active)
5,CCCCc1ccc(NC(=O)c2cnccn2)cc1,22.1% (active)
6,Cc1cc(S(=O)(=O)N2CCCC(C(=O)Nc3ccc(C(=O)O)cc3)C2)ccc1Cl (stereo unspecified),41.5% (active)
7,COc1ccc(C(=O)c2sc3nc(C)cc(-c4cccs4)c3c2N)cc1OC,4.99%
8,O=C(COc1ccccc1F)NC1CC1,66.3% (active)
9,COC(=O)c1ccc(Oc2c(F)c(F)nc(N3CCOCC3)c2F)cc1,5.29%
10,COc1ccc(NC(=O)CCN2CCCC2)c(OC)c1,80.7% (active)
11,CNc1ccc2c3c(cccc13)C(=O)N(C)C2=O,44.4% (active)
12,O=C(c1ccc(F)cc1)N1CCN=C1c1ccccc1,9.85%
13,COc1ccc(NC(=O)/C(C#N)=C\c2ccc(N3CCOCC3)o2)cc1,32.2% (active)
14,CC1CCN(c2ccc(NC(=O)c3cccnc3)cc2)CC1,19.8% (active)
15,Cc1cc(C)c(OCCOCCN2CCNCC2)c(C)c1,7.52%
16,Cc1cc(N2CCN(c3nc(-c4ccc([N+](=O)[O-])cc4)cs3)CC2)c2ccccc2n1,14.9% (active)
17,O=[N+]([O-])c1ccc(N/N=C/c2ccc(OCc3cccc4ccccc34)cc2)nc1,8.03%
18,CN1CCc2c(sc3c2C(=O)NC(c2ccccn2)N3)C1 (stereo unspecified),1.45%
19,CCn1cc(/C=C/c2cc[n+](C)cc2)c2ccccc21,12.4% (active)
20,Cc1cc(/C=C2\SC(=S)N(C)C2=O)c(C)n1-c1ccccc1O,33% (active)
21,O=C(c1ccccc1)N1CCN(C(=O)c2ccccc2)CC1,4.62%
22,C[C@H](O)C(=O)C1=Nc2c(nc(N)[nH]c2=O)NC1,-0.23%
23,O=C(C1=NN[C@@H]2C(=O)N(c3ccccc3C(F)(F)F)C(=O)[C@H]12)c1ccc2ccccc2n1,60.7% (active)

row,SMILES,activation
1,COc1ccc(/C=C2\Oc3cc(OCC(=O)N4CCC[C@H]4CO)ccc3C2=O)c(OC)c1,13.8% (active)
2,Cc1ccccc1NC(=O)c1nnn(-c2ccc3c(c2)OCCO3)c1N,5.33%
3,OCCNCc1cccc(OCc2ccc(Cl)cc2)c1,173% (active)
4,COc1cc(N2CCCC2)c(OC)cc1/C=C(/C#N)c1ccc(Br)cc1,12.2% (active)
5,CCOC(=O)c1c(/N=C/c2cccc([N+](=O)[O-])c2O)sc(C)c1C,7.57%
6,CCSc1nnc(-c2sc3nnc(-c4ccccc4)c(-c4ccccc4)c3c2N)o1,6.28%
7,CCc1ccc(Nc2n[n+](-c3ccccc3)c(-c3ccc(N(CC)CC)cc3)s2)cc1,5.32%
8,COC(=O)C1=C(O)/C(=C\c2ccc(CNS(=O)(=O)c3ccc(Cl)cc3)o2)N=C1C,9.05%
9,COc1ccc(NC(=O)CC2C(=O)N(Cc3ccco3)C(=S)N2C(C)C)cc1 (stereo unspecified),41.6% (active)
10,CCOC(=O)c1cnc2c(C)c(Cl)ccc2c1N1CCOCC1,80.7% (active)
11,Cc1c2c(n3c(nc4ccccc43)c1C#N)N(CCN1CCOCC1)CC2,10%
12,CN(/N=C/c1ccc(N(C)C)cc1)C1=NS(=O)(=O)c2ccccc21,32.9% (active)
13,Cc1cc(C)c(/C=C2\C(=O)Nc3ccccc32)[nH]1,14.2% (active)
14,CCCN1C(=O)S/C(=C/c2ccc(N3CCOCC3)o2)C1=O,94.3% (active)
15,O=c1c(/C=C(\O)c2ccc(F)cc2)nc2ccccc2n1-c1ccccc1,6.91%
16,Nc1c(C(=O)C2CC2)sc2nc(-c3ccccc3)cc(C(F)(F)F)c12,30.1% (active)
17,COc1ccc(NC(=O)C2CC2)cc1OC1CCCC1,-0.05%
18,COc1cccc(CNC(=O)CCC(=O)N2CC(C)Oc3ccccc32)c1OC (stereo unspecified),4.26%
19,COc1cc(OC)c(OC)cc1/C=C/C(=O)c1ccc(NS(=O)(=O)c2ccc(C)cc2)cc1,8.63%
20,CN(CC(=O)NCc1ccc(Cl)cc1)S(=O)(=O)c1cccc2cccnc12,12.1% (active)
21,O=C(NCC(=O)N(CC1CCCO1)C1(C(=O)NC2CCCCC2)CCCCC1)c1ccccc1 (stereo unspecified),8.78%
22,CCCN1C=CC(=CC=C(C#N)C#N)C=C1,28% (active)
23,COC(=O)c1sccc1NC(=O)CSCC(=O)O,0.67%
